SIAE inh – inhibitors of human sialic acid acetylesterase SIAE; SIAE FP-Rh probe binding, fluorescence polarization; inhibition, % at 9.66 µM; 370,000 tested, 0.69% active; AID 1053197;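 active means inhibition above a cutoff: mean of compounds within the control limits plus 3 SD of those, cut at about 17% in these data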
rCAG binder – binds r(CAG) RNA repeats | r(CAG) RNA repeat, TO-PRO-1 dye displacement fluorescence | inhibition, % at 3 µM | 370,000 tested, 1.3% active | AID 651821;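 active means inhibition above the plate cutoff, the mean of all test compounds on that plate plus 3 SD, cut at about 35% in these data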;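 further: higher means more dye released from RNA so lower well fluorescence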
TCR-CD3 inh – inhibitors of human TCR-CD3 interaction; TAMRA-labeled TCR probe fluorescence, biochemical; inhibition, % at 9.4 µM; 360,000 tested, 0.37% active; in the data active means inhibition above about 19%;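 further: recombinant mutant TCR 2C K166C tagged with TAMRA read by polarization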
HTRA1 inhibitor – HTRA1 (human) protease inhibition; AID 504803; recombinant HTRA1, FP-rhodamine activity-based probe, fluorescence polarization; inhibition, % at 5.96 µM; 340,000 tested, 0.5% active; in the data active means inhibition above about 36%
Target sequence (Q92743 whole entry, looked up): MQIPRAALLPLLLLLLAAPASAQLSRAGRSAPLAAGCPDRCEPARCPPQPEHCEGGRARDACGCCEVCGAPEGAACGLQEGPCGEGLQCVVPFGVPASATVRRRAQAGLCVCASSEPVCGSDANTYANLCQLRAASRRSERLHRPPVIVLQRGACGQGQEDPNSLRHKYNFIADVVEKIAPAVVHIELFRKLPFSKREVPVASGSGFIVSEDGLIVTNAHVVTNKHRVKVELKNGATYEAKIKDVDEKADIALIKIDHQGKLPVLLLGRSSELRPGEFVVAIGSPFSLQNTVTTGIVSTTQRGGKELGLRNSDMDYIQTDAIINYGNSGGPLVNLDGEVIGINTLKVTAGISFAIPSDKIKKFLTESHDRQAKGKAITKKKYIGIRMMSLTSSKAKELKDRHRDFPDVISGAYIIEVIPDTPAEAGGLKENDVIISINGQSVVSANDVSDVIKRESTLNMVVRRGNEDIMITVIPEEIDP
ABHD4 inh – inhibitors of mouse ABHD4; Q8VD66; purified mABHD4, FP-Rh probe fluorescence polarization; inhibition, % at 8.92 µM; 370,000 tested, 0.54% active; AID 720543;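 active means inhibition exceeding the mean over every tested compound plus 3 SD, cut at about 30% in these data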
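System: mouse ABHD4 enzyme, wild type / Medium: HEPES pH 7.0, NaCl, Pluronic buffer / Reagent: FP-Rh activity-based fluorescent probe / Control set: S159A mutant high control, sample median low control / Detection: fluorescence polarization with parallel and perpendicular emission, 525/598 nm / Schedule: 45 min + 60 min at 25 °C / Compound dosing: 8.92 µM, single dose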
mABHD4 conf – confirmation of mouse ABHD4 inhibitors | shares compounds with ABHD4 inh | purified mABHD4, FP-Rh probe fluorescence polarization | inhibition, % at 8.92 µM | 1,800 tested, 55% active;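 active means mean inhibition across replicates above the hit cutoff set in the primary screen, cut at about 30% in these data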
Each line names hits and unclear results; the compound was inactive in the other large screens (follow-up assays come after a bar, where shown). The list is not random: actives were taken first. Their share in the collection is about 2.5%.

Cc1csc(=O)n1CCC(=O)OCC(=O)Nc1cc([N+](=O)[O-])ccc1Cl	ABHD4 inh 56 | mABHD4 conf inactive
OC[C@@H]1CN(CCN2CCOCC2)C[C@H](n2cnc3c(N4CCOCC4)ncnc32)O1	none (no result: HTRA1 inhibitor)
N#CCCn1cc(/C=N/NC(N)=S)c(-c2ccc(Br)cc2)n1	none
CC1(C(=O)NS(=O)(=O)c2ccccc2)CCN1C(=O)Cc1ccccc1 (centres undefined)	none (no result: HTRA1 inhibitor)
COC(=O)C1=C(C)N(Cc2cccc(C(F)(F)F)c2)C(=NCc2ccc3c(c2)OCO3)NC1c1cccc(C(F)(F)F)c1 (centres undefined)	none (no result: HTRA1 inhibitor)
CCOC(=O)c1ccc(-c2n[nH]c(=O)c3ccccc23)cc1	none
COc1ccc(Nc2ccc(C(=O)O)cc2[N+](=O)[O-])cc1	ABHD4 inh 49 | mABHD4 conf 43
O=C1Nc2ccc([N+](=O)[O-])cc2OC1CCN1CCCC1 (centres undefined)	none
Cc1cc(=O)oc2c(O)c(O)ccc12	ABHD4 inh 30 | mABHD4 conf inactive
O=C1c2ccccc2C(Nc2ccccc2F)N1c1cccnc1 (centres undefined)	none
COc1ccccc1CNS(=O)(=O)c1ccc(S(=O)(=O)NC2CC2)cc1	none
COc1ccc(NC(C)C(=O)N2CCN(Cc3ccccc3)CC2)cc1 (centres undefined)	none
Cn1nc(-c2ccc(OCC(N)=O)cc2)c2ccccc2c1=O	none
C=CCN1C(=O)/C(=C\c2ccc(OC(=O)c3ccco3)c(OC)c2)SC1=S	none
CC1=NN(c2nc(-c3ccccc3)cs2)C(=O)C1	rCAG binder 68, ABHD4 inh 49 | mABHD4 conf 146
CCCCNC(=S)NCCN1CCCCC1	none
CC1Oc2ccccc2C=C1/C=N/Nc1ccc(C(=O)O)cc1 (centres undefined)	ABHD4 inh 32 | mABHD4 conf 31
N=C(N)SCc1cn(-c2ccccc2)nc1-c1ccc(Br)cc1	ABHD4 inh 36 | mABHD4 conf 60
COc1ccc(CCC(=O)OCc2csc(CC(=O)Nc3ccccc3C)n2)cc1	ABHD4 inh 36 | mABHD4 conf inactive
O=C(NCC1CCCN1S(=O)(=O)c1cccs1)C(=O)Nc1ccccc1Cl (centres undefined)	none
CNCc1ccccc1Sc1cc(O)ccc1O	ABHD4 inh 50 | mABHD4 conf 63
CC1(C)OC(=O)C(=Cc2ccc(-c3ccc(S(N)(=O)=O)cc3)o2)C(=O)O1	none
COC(=O)C1=C(C)N(Cc2ccc(C(F)(F)F)cc2)C(=NCc2ccccc2)NC1c1cccc(F)c1 (centres undefined)	ABHD4 inh 34 (no result: HTRA1 inhibitor) | mABHD4 conf 46
O=C(O)c1ccc(N=NNc2cccc([N+](=O)[O-])c2)cc1	none
CNCc1ccccc1Sc1cccc(O)c1	none
Cc1cc(C(=O)O)cc(S(=O)(=O)Nc2ccccc2C(=O)NC(C)c2ccccc2)c1C (centres undefined)	ABHD4 inh 34 | mABHD4 conf inactive
COc1ccc(-c2csc(NC(=O)CSc3nnnn3C)n2)cc1OC	none
O=C(Nc1nc2ccccc2s1)c1ccccc1	none
Cc1c(Cc2ccccc2)c(=O)oc2c(O)c(O)ccc12	ABHD4 inh 35 (no result: HTRA1 inhibitor) | mABHD4 conf 89
CN(C)c1ccc(O)c2c1CC1CC3C(N(C)C)C(=O)C(C(N)=O)=C(O)[C@@]3(O)C(=O)C1=C2O (some centres undefined)	ABHD4 inh 60 | mABHD4 conf inactive
CCC(C)C(=O)Nc1nc(C)c(-c2csc(Nc3cc(OC)ccc3OC)n2)s1 (centres undefined)	ABHD4 inh 38 | mABHD4 conf 62
Cc1ccc(CSCCNS(=O)(=O)c2ccc([N+](=O)[O-])cc2)cc1	none
CCNC(=S)NNC(=O)c1ccccn1	ABHD4 inh 54 | mABHD4 conf 55
CCOc1ccc(Nc2ccc(C(=O)O)cc2[N+](=O)[O-])cc1	ABHD4 inh 60 | mABHD4 conf 45
COc1ccc(N=C2NC(=O)/C(=C/c3ccc(O)c(OC)c3)S2)cc1	none
Nc1nc(SCc2nc3scc(-c4cccs4)c3c(=O)[nH]2)n[nH]1	none
Oc1ccc(N2CCN(Cc3c(-c4ccccc4)nc4ccccn34)CC2)cc1	ABHD4 inh 31 | mABHD4 conf inactive
O=C1CC(Nc2ccc(N3CCOCC3)cc2)C(=O)N1c1ccccc1F (centres undefined)	ABHD4 inh 50 | mABHD4 conf inactive
O=C(/C=C/c1ccc(-c2ccccc2[N+](=O)[O-])o1)c1ccccc1	ABHD4 inh 32 | mABHD4 conf inactive
O=C(Nc1ccccc1N1CCOCC1)C1=COCCO1	none
O=S(=O)(NCC(c1ccccc1)N1CCC(O)CC1)c1ccc(Cl)cc1 (centres undefined)	none
CC1(C)CC2CC(C)(CN2S(=O)(=O)c2ccc(C(=O)Nc3ccc(Cl)c(S(=O)(=O)N4CCOCC4)c3)cc2)C1 (centres undefined)	none
COC(=O)C1=C(C)N(Cc2cccc(C(F)(F)F)c2)C(=NCc2ccc3c(c2)OCO3)NC1c1ccc(F)cc1 (centres undefined)	ABHD4 inh 44 (no result: HTRA1 inhibitor) | mABHD4 conf 30
CC1CCN(C(=O)c2ccccc2NS(=O)(=O)c2ccccc2)CC1	none
COc1ccc(C2C(C(=O)Nc3cccnc3)=C(C)Nc3nc(-c4ccco4)nn32)cc1 (centres undefined)	none
O=C(O)c1cccc(Cn2cc(Cl)cn2)c1	none
Oc1cccc(NC(=S)Nc2ccc(SC(F)F)cc2)c1	none
Cc1ccc(C#N)c(SCC(=O)Nc2nccs2)n1	none
CC(=O)Nc1ccc(S(=O)(=O)N(C)CC(=O)OCC(=O)N2CCN(C(=O)c3ccco3)CC2)cc1	none
COC(=O)C1=C(C)N(Cc2ccc(C)cc2)C(=O)/C1=C\c1ccc(O)c(OC)c1	ABHD4 inh 33 | mABHD4 conf 47
COC(=O)C1=C(C)N(Cc2cccc(C(F)(F)F)c2)C(=NCc2ccc(OC)cc2)NC1c1cccc(C(F)(F)F)c1 (centres undefined)	ABHD4 inh 31 (no result: HTRA1 inhibitor) | mABHD4 conf 41
Nc1ccc2ccc(N)cc2c1	ABHD4 inh 35 (no result: HTRA1 inhibitor) | mABHD4 conf inactive
COc1ccc(NS(=O)(=O)c2cc(N)ccc2N2CCCC2)cc1	ABHD4 inh 39 | mABHD4 conf 32
CN(C)c1ccc(O)c2c1CC1CC3[C@@H](N(C)C)C(=O)C(C(N)=O)C(=O)[C@]3(O)C(=O)C1C2=O (some centres undefined)	ABHD4 inh 61 | mABHD4 conf inactive
c1ccc2sc(NN=C3CCCCCC3)nc2c1	ABHD4 inh 36 | mABHD4 conf 30
COc1cc2ccccc2nn1	none
Nc1ccc2c(c1)C(=O)c1ccc(N)cc1-2	ABHD4 inh 30 | mABHD4 conf 37
Cc1sc2nc(CN3CCOCC3)nc(N3CCC(C(N)=O)CC3)c2c1C	none
